Assay outcomes: PubChem, several laboratories
WT yeast gro inh = growth inhibition of WT yeast, mitochondrial fusion screen; mitochondrial fusion phenotypic screen, WT strain; inhibition, % at 10 µM; 190,000 compounds, 2.1% hits; in the data active = inhibition above about 58%; tested in S. cerevisiae
Cl transport mod = KCC2 (human) Cl- transport modulation | B-score of Tl+ flux slope (higher = more flux/activation; lower = inhibition) at 10 µM | KCC2 cells, thallium flux FluoZin-2 fluorescence | 190,000 compounds, 2.2% hits;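 active = thallium flux slope and its plate-corrected score both differing from the plate sample mean at a set confidence after two filtering rounds, in either direction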;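 also: slope of fluorescence scaled to starting intensity during 10 to 20 s after thallium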
Target sequence (Q9H2X9 whole entry, looked up): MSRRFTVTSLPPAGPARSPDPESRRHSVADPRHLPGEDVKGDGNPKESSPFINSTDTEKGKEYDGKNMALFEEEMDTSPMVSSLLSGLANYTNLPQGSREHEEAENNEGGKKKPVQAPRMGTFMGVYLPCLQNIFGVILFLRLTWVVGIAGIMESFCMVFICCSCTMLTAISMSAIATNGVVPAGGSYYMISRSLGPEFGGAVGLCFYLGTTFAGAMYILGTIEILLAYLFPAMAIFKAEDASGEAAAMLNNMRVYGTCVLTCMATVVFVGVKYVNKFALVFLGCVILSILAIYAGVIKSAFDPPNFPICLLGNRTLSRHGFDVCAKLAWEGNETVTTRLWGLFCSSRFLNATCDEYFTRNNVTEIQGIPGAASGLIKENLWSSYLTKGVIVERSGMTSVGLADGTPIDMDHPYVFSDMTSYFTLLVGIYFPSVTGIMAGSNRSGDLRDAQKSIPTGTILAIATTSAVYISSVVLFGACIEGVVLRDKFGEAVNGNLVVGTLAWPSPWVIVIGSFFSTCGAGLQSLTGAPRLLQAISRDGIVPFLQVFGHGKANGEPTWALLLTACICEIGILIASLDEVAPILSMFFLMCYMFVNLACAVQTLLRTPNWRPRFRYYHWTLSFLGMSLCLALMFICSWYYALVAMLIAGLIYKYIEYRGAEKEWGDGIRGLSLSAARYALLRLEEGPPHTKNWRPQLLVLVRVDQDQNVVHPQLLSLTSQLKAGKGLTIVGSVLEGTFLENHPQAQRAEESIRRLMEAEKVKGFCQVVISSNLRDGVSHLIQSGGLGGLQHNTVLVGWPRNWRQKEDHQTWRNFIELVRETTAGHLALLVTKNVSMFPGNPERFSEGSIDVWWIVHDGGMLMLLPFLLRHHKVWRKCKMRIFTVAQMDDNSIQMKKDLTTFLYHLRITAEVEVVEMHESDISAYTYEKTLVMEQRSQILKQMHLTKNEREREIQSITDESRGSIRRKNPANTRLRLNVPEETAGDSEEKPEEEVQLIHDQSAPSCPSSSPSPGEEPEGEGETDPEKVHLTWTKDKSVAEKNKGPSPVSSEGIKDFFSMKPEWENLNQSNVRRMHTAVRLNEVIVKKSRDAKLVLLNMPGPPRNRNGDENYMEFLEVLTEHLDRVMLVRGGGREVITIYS
RAM inhibit = inhibitors of the yeast RAM network; S. cerevisiae dse1pr::URA3 reporter, 5-FOA growth OD615, 2 d; analog-sensitive cbk1-as2 kinase mutant strain; inhibition, % at 50 µM; 190,000 compounds, 1.8% hits; AID 868;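 active = inhibition above a set limit, 3 SD over mean compound inhibition, cut at about 8.4% in these data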;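 also: 0% = DMSO-only wells with no growth and 100% = 10 µM 1-NA-PP1 full growth; inhibition rescues growth on 5-FOA so higher OD means more RAM inhibition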
BB579 growth dn = yeast BB579 growth reduction in restrictive medium; S. cerevisiae BB579 growth, OD615, 48 h; inhibition, % at 10 µM; 140,000 compounds, 0.51% hits; AID 804;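 active = inhibition above a set limit, 3 SD over the mean compound inhibition, cut at about 44% in these data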
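System: DeaD yeast strain BB579; buffer or medium: CSMM-D dextrose restrictive medium; technique: OD at 615 nm; schedule: 4 h cell preincubation, 48 h compound exposure, 30 °C humidified; doses: single 10 µM dose; controls: amphotericin B 10 µg/mL, positive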
Yeast life ext = extends the lifespan of yeast; S. cerevisiae growth with nicotinamide, OD615; deaD strain in restrictive glucose medium; inhibition of the nicotinamide effect, % at 10 µM; 130,000 compounds, 0.68% hits; AID 775;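 active = inhibition above a set limit, placed 3 SD over the median of all compounds, cut at about 26% in these data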;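 also: 0% = nicotinamide-treated wells and 100% = cells grown without nicotinamide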
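Assay system: engineered S. cerevisiae DeaD replicative-lifespan strain, galactose-grown log-phase cells; Buffer or medium: CSMM-D glucose medium, restrictive; Probe or stimulus: nicotinamide 1.5 mM; Compound: single dose 10 µM compound, 0.25% DMSO; Schedule: 4 h preincubation then 48 h treatment at 30 °C; Technique: OD615 measurement.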
An asterisk follows results filed as active. Hits are enriched below; roughly 5.5% of the tested compounds scored in any of these assays.

How did CCN(CC)c1ccc2c(C)c(Cl)c(=O)oc2c1 do in these assays?
WT yeast gro inh: 10.6; Cl transport mod: 1.11; RAM inhibit: -1.6

Results for CCOC(=O)N1CCN(c2nc(C(F)(F)F)nc3c(C)cc(C)cc23)CC1 ?
WT yeast gro inh: 3.5; Cl transport mod: -0.944; RAM inhibit: 7.0; BB579 growth dn: -34.5; Yeast life ext: 4.6

How did COc1cccc(C(=O)/C=C/Nc2ccc(S(=O)(=O)Nc3onc(C)c3C)cc2)c1 do in these assays?
WT yeast gro inh: -14.4; Cl transport mod: -1.21; RAM inhibit: 8.9*; BB579 growth dn: -49.7; Yeast life ext: 2.6

How did Cc1cc(CNC(=O)COc2ccc(F)cc2Cl)cc(C)c1O do in these assays?
WT yeast gro inh: -0.5; Cl transport mod: -0.775; RAM inhibit: 10.0*

Results for Clc1ccc(COc2ccccc2CNCc2cccnc2)cc1 ?
WT yeast gro inh: 9.2; Cl transport mod: -0.0125; RAM inhibit: 1.5; BB579 growth dn: -14.3; Yeast life ext: 48.6*

How did COc1ccc(NC(=O)CN2CCC3(O)CCCCC3C2c2cc(OC)ccc2OC)cc1 (configuration not stated) do in these assays?
WT yeast gro inh: 0.0; Cl transport mod: 0; RAM inhibit: -0.3; BB579 growth dn: -33.0; Yeast life ext: -14.7

What do the screens show for `CCCCOc1ccc(-c2nnn(CC(=O)Nc3ncc(CC(=O)OCC)s3)n2)cc1`?
WT yeast gro inh: 17.2; Cl transport mod: -1.16; RAM inhibit: 9.3*; BB579 growth dn: -67.6; Yeast life ext: -1.7

What do the screens show for `COC(=O)c1ccc(-n2cc(-c3ccc(OC)cc3)[nH]c2=S)cc1`?
WT yeast gro inh: 20.4; Cl transport mod: 8.83*; RAM inhibit: 1.6; BB579 growth dn: -17.3; Yeast life ext: -4.8

How did CC(C)(C)CN1CCNC(=O)C1CC(=O)NCCc1ccccc1F (configuration not stated) do in these assays?
WT yeast gro inh: -9.9; Cl transport mod: -0.00564; RAM inhibit: 1.5

Results for Cc1ccc2c(Cl)cc(Cl)c(OCC(=O)Nc3cccc(S(N)(=O)=O)c3)c2n1 ?
WT yeast gro inh: 9.6; Cl transport mod: 2.41; RAM inhibit: 4.5; BB579 growth dn: -34.8; Yeast life ext: 2.5

How did O=C1c2ccccc2C(Nc2ccc3c(c2)OCCO3)N1c1ccccn1 (configuration not stated) do in these assays?
WT yeast gro inh: 20.3; Cl transport mod: -0.375; RAM inhibit: 1.1; BB579 growth dn: -14.9; Yeast life ext: 36.3*

Results for CC(=O)Nc1ccc(OCC(O)Cn2c3ccccc3c3ccccc32)c(C)c1 (configuration not stated) ?
WT yeast gro inh: 5.5; Cl transport mod: -1.16; RAM inhibit: 7.0; BB579 growth dn: -51.9; Yeast life ext: -3.3

How did Cc1cc2ccccc2n1CCNC(=O)C(C)Oc1ccccc1 (configuration not stated) do in these assays?
WT yeast gro inh: 8.8; RAM inhibit: 8.7*; BB579 growth dn: -21.7; Yeast life ext: -12.5

What do the screens show for `O=c1oc2ccccc2c(N2CCCC2)c1CN1CCCC1`?
WT yeast gro inh: -6.7; Cl transport mod: 0.574; RAM inhibit: -0.1; BB579 growth dn: 85.8*; Yeast life ext: -8.7

How did O=C(CC1C(=O)NCCN1Cc1ccccc1C(F)(F)F)NCCc1ccccn1 (configuration not stated) do in these assays?
WT yeast gro inh: 8.0; Cl transport mod: -0.0283; RAM inhibit: 1.2

How did COC(=O)N/N=C/c1ccc(-c2ccccc2Cl)o1 do in these assays?
Cl transport mod: -1.87

How did CCCCCCCC[n+]1cccc2c3ccccc3ccc21 do in these assays?
WT yeast gro inh: 80.2*; Cl transport mod: -0.931; RAM inhibit: 0.6

How did CCNC(=S)NNC(=O)c1cc(-c2ccc(OC)cc2)nc2ccccc12 do in these assays?
WT yeast gro inh: 67.5*; Cl transport mod: 1.18; RAM inhibit: 2.2; BB579 growth dn: 3.2; Yeast life ext: 2.0

Results for CN(C)CCNC=C(C(=O)Nc1ccc(Cl)cc1Cl)C(=O)Nc1ccc(Cl)cc1Cl ?
WT yeast gro inh: 97.5*; RAM inhibit: 9.0*; BB579 growth dn: 98.9*; Yeast life ext: -21.0

Results for COC(=O)c1sc2ncn(-n3c(C)ccc3C)c(=O)c2c1C ?
WT yeast gro inh: 2.5; Cl transport mod: -1.02; RAM inhibit: 1.4; BB579 growth dn: -73.2; Yeast life ext: 84.6*

What do the screens show for `CC1CCCC(NC(=S)NC(=O)c2cncc(Br)c2)C1C` (configuration not stated)?
WT yeast gro inh: 61.8*; Cl transport mod: 51*; RAM inhibit: 2.1; BB579 growth dn: 34.8; Yeast life ext: 7.2

What do the screens show for `O=C(c1ccc(F)cc1)C(CN1CCOCC1)c1ccccc1` (configuration not stated)?
WT yeast gro inh: 81.1*; Cl transport mod: 1.46; RAM inhibit: 0.1; BB579 growth dn: -52.4; Yeast life ext: 44.8

What do the screens show for `CNc1nnc(-c2cc3cc(Cl)ccc3oc2=O)s1`?
WT yeast gro inh: 40.5; Cl transport mod: -1.41; RAM inhibit: 3.6; BB579 growth dn: 56.8*; Yeast life ext: -12.1

How did C=C(C)CSc1nc2c(c(=O)[nH]c(=O)n2C)n1CCC(C)C do in these assays?
WT yeast gro inh: 17.7; Cl transport mod: -1; RAM inhibit: 0.1; BB579 growth dn: -30.6; Yeast life ext: -6.0

How did COCCN1Cc2cccc(C(=O)Nc3ccc(C)cc3)c2C1=O do in these assays?
WT yeast gro inh: 1.7; Cl transport mod: -2.89; RAM inhibit: 2.4

What do the screens show for `CC(C)(C)c1ccccc1NC(=S)NC1CCCCC1`?
WT yeast gro inh: 66.2*; Cl transport mod: 0.541; RAM inhibit: 6.3

What do the screens show for `CCN(CC)P(=O)(Nc1ccc(C)cc1Br)c1ccc(N(C)C)cc1NC(=O)c1ccco1` (configuration not stated)?
WT yeast gro inh: 60.2*; Cl transport mod: 0.00261; RAM inhibit: 2.1

How did CC(=O)Nc1ccc(C(=O)CSc2nccc(=O)[nH]2)cc1 do in these assays?
WT yeast gro inh: 8.9; Cl transport mod: 0.361; RAM inhibit: 2.5

Results for COc1ccc(C2c3c(oc4ccc(F)cc4c3=O)C(=O)N2CCN2CCOCC2)cc1OC (configuration not stated) ?
WT yeast gro inh: 16.4

How did CN(Cc1ccccc1)C(=O)COC(=O)c1cncc(Br)c1 do in these assays?
WT yeast gro inh: -24.5; Cl transport mod: -0.883; RAM inhibit: -0.6

Results for O=C1CCN2C=Nc3cccc4ccc1c2c34 ?
WT yeast gro inh: 2.7; RAM inhibit: 0.9; BB579 growth dn: 56.5*; Yeast life ext: -11.6

Results for COc1ccc(C(O)Cn2cc([N+](=O)[O-])nc2C)cc1 (configuration not stated) ?
Cl transport mod: -0.36
